By IC50 is commonly meant the concentration at which inhibition is half-maximal.

The record followed here is ChEMBL document CHEMBL3407395, “Synthesis, characterization, and optimization for in vivo delivery of a nonselective isopeptidase inhibitor as new antineoplastic agent” (J Med Chem, 2015).

Activity calls are given as the source filed them. The calls are words filed in the database; no cut-off is given here.

For experiment [1], the system named is A549. The experiment in a line: Induction of cell death in human A549 cells at 10 uM after 24 to 72 hrs by trypan blue assay. The class given is functional, cell-based. The essentials:
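A549 cells given 10 µM for 24–72 h. Cell death was scored by trypan blue at each time point.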

The test system of experiment [2] is A549. Kind of experiment: Induction of cell death in human A549 cells assessed as stabilization of p53 at 2.5 to 10 uM after 24 hrs by immunoblot assay. The experiment is classed as functional, cell-based. The essentials:
(§1)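 A549 cells dosed at three levels (2.5, 5, 10 µM or 1, 2.5, 5 µM depending on inhibitor); lysates made after 24 h. Immunoblots probed poly-ubiquitin, p53 and Noxa, quantified by densitometry; mean of two experiments.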
On the technique in general: Immunoblotting shows a protein as a band on a membrane.

In experiment [3] the test system is A549. Kind of experiment: Cytotoxicity against human A549 cells after 48 hrs by resazurin assay. The class given is functional, cell-based. The note with it: A549, 48 h. (Resazurin is reduced to fluorescent resorufin, in cell work by metabolically active cells.)
Another experiment has as its system A-375. The experiment in a line: Induction of cell death in human A375 cells assessed as accumulation of poly-ubiquitinated proteins at 10 uM after 24 hrs by immunoblot assay. The class given is functional, cell-based.
The test system of a further experiment is U-87MG ATCC. Kind of experiment: Induction of cell death in human U87MG cells at 4.2 to 18.4 uM after 24 hrs by trypan blue assay in presence of zVAD-fmk. The class given is functional, cell-based.
The next experiment deals with U-87 MG. Kind of experiment: Induction of necrosis in human U87MG cells at 0.6 to 10 uM after 24 hrs by trypan blue assay. The note with it: U-87MG ATCC. The class given is functional, cell-based. The essentials:
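U87MG cells treated 24 h at the indicated concentrations. Death scored as percent trypan blue-positive cells. Caspase activity measured in parallel with a rhodamine 110 bis-(N-Z-DEVD amide) fluorogenic substrate and read in relative fluorescence units.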

The subject of a further experiment is T98G. Kind of experiment: Induction of cell death in human T98G cells at 4.2 to 18.4 uM after 24 hrs by trypan blue assay in presence of zVAD-fmk. The class given is functional, cell-based.
For experiment [4], the target named is T1, Ubl carboxyl-terminal hydrolase 18 (Homo sapiens) (UniProt Q9UMW8).
T1 sequence (whole entry): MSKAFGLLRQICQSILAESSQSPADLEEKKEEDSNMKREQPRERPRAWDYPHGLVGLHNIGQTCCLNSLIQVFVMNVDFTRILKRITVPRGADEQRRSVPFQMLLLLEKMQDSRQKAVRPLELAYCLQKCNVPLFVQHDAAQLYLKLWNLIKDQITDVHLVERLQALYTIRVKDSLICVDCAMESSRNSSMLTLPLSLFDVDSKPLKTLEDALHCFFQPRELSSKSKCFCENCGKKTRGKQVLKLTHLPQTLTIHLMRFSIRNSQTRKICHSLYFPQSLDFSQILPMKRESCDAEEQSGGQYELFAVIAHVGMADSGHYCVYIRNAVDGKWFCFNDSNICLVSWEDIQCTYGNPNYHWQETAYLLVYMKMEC
The experiment in a line: Inhibition of USP18 (unknown origin) expressed in human A549 cells coexpressing ISG15-GFP assessed as reduction in free GFP at 2.5 to 10 uM after 24 hrs by immunoblot assay. The class given is cell-based.

In experiment [5] the target is Ubiquitin carboxyl-terminal hydrolase isozyme L1 (Homo sapiens) (UniProt P09936). The experiment in a line: Inhibition of GST-tagged recombinant full-length UCHL1 (unknown origin) expressed in bacteria using Ub-AMC as substrate preincubated for 30 mins before substrate addition measured after 60 mins by fluorescence assay. The essentials: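 Purified isopeptidase activity was measured with ubiquitin-AMC as fluorogenic substrate; IC50 was derived from inhibition.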
Ubiquitin carboxyl-terminal hydrolase isozyme L1 (Homo sapiens), sequence (P09936 whole entry, looked up): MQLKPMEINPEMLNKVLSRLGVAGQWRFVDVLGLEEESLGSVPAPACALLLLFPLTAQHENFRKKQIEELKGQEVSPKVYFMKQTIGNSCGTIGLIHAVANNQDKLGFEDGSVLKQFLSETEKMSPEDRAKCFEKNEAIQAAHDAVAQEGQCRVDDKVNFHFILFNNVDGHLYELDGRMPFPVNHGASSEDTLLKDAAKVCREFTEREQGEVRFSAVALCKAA

The test system of experiment [6] is A549. The experiment in a line: Induction of cell death in human A549 cells assessed as accumulation of Noxa at 1 to 5 uM after 24 hrs by immunoblot assay. The class given is functional, cell-based. The essentials:
as §1

For the compound `O=C1/C(=C/c2ccc([N+](=O)[O-])cc2)CC(O)C/C1=C\c1ccc([N+](=O)[O-])cc1` (stereo not given), the outcome with A549 [1], in the experiment with A549 [2], with A-375, in the experiment on U-87MG ATCC, with U-87 MG and in the experiment on A549 [6] was Active. In addition, the IC50 in the experiment on A549 [3] came out at 16 µM. Besides, the outcome in the experiment with T98G was inactive. For the same compound, in experiment [4], the inhibition entry was “Active”. Further, the inhibition result in experiment [5] was “inactive”.
